# According to ChEMBL document CHEMBL1148673, “Peptidomimetic C5a receptor antagonists with hydrophobic substitutions at the C-terminus: increased receptor specificity and in vivo activity” (Bioorg Med Chem Lett, 2006):
# Residues, ends and D or L forms follow the SMILES beside them.
# Molecular target: T1, C5a anaphylatoxin chemotactic receptor 1 (Homo sapiens, UniProt P21730)
# T1 sequence (P21730 whole entry): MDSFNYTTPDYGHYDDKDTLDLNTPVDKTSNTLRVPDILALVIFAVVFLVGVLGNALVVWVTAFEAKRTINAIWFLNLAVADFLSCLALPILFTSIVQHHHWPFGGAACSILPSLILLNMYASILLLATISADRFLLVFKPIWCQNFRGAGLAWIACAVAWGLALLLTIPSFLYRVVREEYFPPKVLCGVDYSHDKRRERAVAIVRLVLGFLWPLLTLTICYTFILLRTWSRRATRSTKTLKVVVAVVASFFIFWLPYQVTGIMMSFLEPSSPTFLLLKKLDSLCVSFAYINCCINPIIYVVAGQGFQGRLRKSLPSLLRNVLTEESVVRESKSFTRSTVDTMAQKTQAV
# Experiment: Antagonist activity at human C5aR in CD88 transfected RBL cells assessed as inhibition of C5a-induced glucosaminidase release
# Assay type: functional, cell-based
# How it was run: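 Functional antagonism read as inhibition of glucosaminidase release stimulated by C5a from RBL cells transfected with CD88 (RBL+); IC50 in µM.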
row,SMILES,IC50
1,"CC(=O)N[C@@H](C)C(=O)N[C@H]1CCCNC(=O)[C@H](CCCN=C(N)N)NC(=O)[C@H](Cc2c[nH]c3ccccc23)NC(=O)[C@@H](CC2CCCCC2)NC(=O)[C@@H]2CCCN2C1=O (HELM PEPTIDE1{[ac].A.[Orn].P.[O=C([C@@H](CC1CCCCC1)N[*:1])[*:2]].W.R}$PEPTIDE1,PEPTIDE1,3:R3-7:R2$$$V2.0)",23 µM
2,CC(=O)N[C@@H](Cc1ccccc1)C(=O)N[C@H]1CCCNC(=O)[C@H](CCC/N=C(/N)N[N+](=O)[O-])NC(=O)[C@H](Cc2c[nH]c3ccccc23)NC(=O)[C@@H](CC2CCCCC2)NC(=O)[C@@H]2CCCN2C1=O,0.57 µM
3,"CC(=O)N[C@@H](Cc1ccccc1)C(=O)N[C@H]1CCCNC(=O)[C@H](Cc2ccccc2)NC(=O)[C@H](Cc2c[nH]c3ccccc23)NC(=O)[C@@H](CC2CCCCC2)NC(=O)[C@@H]2CCCN2C1=O (HELM PEPTIDE1{[ac].F.[Orn].P.[O=C([C@@H](CC1CCCCC1)N[*:1])[*:2]].W.F}$PEPTIDE1,PEPTIDE1,3:R3-7:R2$$$V2.0)",0.026 µM
4,"CC(=O)N[C@@H](Cc1ccccc1)C(=O)N[C@H]1CCCNC(=O)[C@H](Cc2ccc3ccccc3c2)NC(=O)[C@H](Cc2c[nH]c3ccccc23)NC(=O)[C@@H](CC2CCCCC2)NC(=O)[C@@H]2CCCN2C1=O (HELM PEPTIDE1{[ac].F.[Orn].P.[O=C([C@@H](CC1CCCCC1)N[*:1])[*:2]].W.[O=C([C@H](Cc1ccc2ccccc2c1)N[*:1])[*:2]]}$PEPTIDE1,PEPTIDE1,3:R3-7:R2$$$V2.0)",0.076 µM
5,CCCCCCCC[C@@H]1NC(=O)[C@H](Cc2c[nH]c3ccccc23)NC(=O)[C@@H](CC2CCCCC2)NC(=O)[C@@H]2CCCN2C(=O)[C@@H](NC(=O)[C@H](Cc2ccccc2)NC(C)=O)CCCNC1=O,0.3 µM
6,"CC(=O)N[C@@H](Cc1ccccc1)C(=O)N[C@H]1CCCNC(=O)[C@H](CC(C)C)NC(=O)[C@H](Cc2c[nH]c3ccccc23)NC(=O)[C@@H](CC2CCCCC2)NC(=O)[C@@H]2CCCN2C1=O (HELM PEPTIDE1{[ac].F.[Orn].P.[O=C([C@@H](CC1CCCCC1)N[*:1])[*:2]].W.L}$PEPTIDE1,PEPTIDE1,3:R3-7:R2$$$V2.0)",0.054 µM
7,CC[C@H](C)[C@@H]1NC(=O)[C@H](Cc2c[nH]c3ccccc23)NC(=O)[C@@H](CC2CCCCC2)NC(=O)[C@@H]2CCCN2C(=O)[C@@H](NC(=O)[C@H](Cc2ccccc2)NC(C)=O)CCCNC1=O,0.05 µM
8,CC(=O)N[C@@H](Cc1ccccc1)C(=O)N[C@@H](CCCN)C(=O)N1CCC[C@H]1C(=O)N[C@H](CC1CCCCC1)C(=O)N[C@@H](Cc1c[nH]c2ccccc12)C(=O)N[C@@H](CCCN=C(N)N)C(=O)O,0.535 µM
9,"CCCC[C@@H]1NC(=O)[C@H](Cc2c[nH]c3ccccc23)NC(=O)[C@@H](CC2CCCCC2)NC(=O)[C@@H]2CCCN2C(=O)[C@@H](NC(=O)[C@H](Cc2ccccc2)NC(C)=O)CCCNC1=O (HELM PEPTIDE1{[ac].F.[Orn].P.[O=C([C@@H](CC1CCCCC1)N[*:1])[*:2]].W.[Nle]}$PEPTIDE1,PEPTIDE1,3:R3-7:R2$$$V2.0)",0.025 µM
10,"CC(=O)N[C@@H](Cc1ccccc1)C(=O)N[C@H]1CCCNC(=O)[C@H](Cc2cccs2)NC(=O)[C@H](Cc2c[nH]c3ccccc23)NC(=O)[C@@H](CC2CCCCC2)NC(=O)[C@@H]2CCCN2C1=O (HELM PEPTIDE1{[ac].F.[Orn].P.[O=C([C@@H](CC1CCCCC1)N[*:1])[*:2]].W.[O=C([C@H](Cc1cccs1)N[*:1])[*:2]]}$PEPTIDE1,PEPTIDE1,3:R3-7:R2$$$V2.0)",0.022 µM
11,CC(=O)N[C@@H](Cc1ccccc1)C(=O)N[C@H]1CCCNC(=O)[C@H](CCC2CCCCC2)NC(=O)[C@H](Cc2c[nH]c3ccccc23)NC(=O)[C@@H](CC2CCCCC2)NC(=O)[C@@H]2CCCN2C1=O,0.146 µM
12,CCCC[C@H](NC(=O)[C@H](Cc1c[nH]c2ccccc12)NC(=O)[C@@H](CC1CCCCC1)NC(=O)[C@@H]1CCCN1C(=O)[C@H](CCCN)NC(=O)[C@H](Cc1ccccc1)NC(C)=O)C(N)=O,0.463 µM
13,CC(=O)N[C@@H](Cc1ccccc1)C(=O)N[C@H]1CCCNC(=O)[C@H](CCCNC(=N)N)NC(=O)[C@H](Cc2c[nH]c3ccccc23)NC(=O)[C@@H](C)NC(=O)[C@@H]2CCCN2C1=O,55 µM
14,CC(=O)N[C@@H](Cc1ccccc1)C(=O)N[C@H]1CCCNC(=O)[C@H](CCCNC(N)=O)NC(=O)[C@H](Cc2c[nH]c3ccccc23)NC(=O)[C@@H](CC2CCCCC2)NC(=O)[C@@H]2CCCN2C1=O,0.49 µM
15,"CCC[C@@H]1NC(=O)[C@H](Cc2c[nH]c3ccccc23)NC(=O)[C@@H](CC2CCCCC2)NC(=O)[C@@H]2CCCN2C(=O)[C@@H](NC(=O)[C@H](Cc2ccccc2)NC(C)=O)CCCNC1=O (HELM PEPTIDE1{[ac].F.[Orn].P.[O=C([C@@H](CC1CCCCC1)N[*:1])[*:2]].W.[Nva]}$PEPTIDE1,PEPTIDE1,3:R3-7:R2$$$V2.0)",0.018 µM
16,CC(=O)N[C@@H](Cc1ccccc1)C(=O)N[C@H]1CCCNC(=O)[C@H](CCCNC(=N)N)NC(=O)[C@H](Cc2c[nH]c3ccccc23)NC(=O)[C@@H](CC2CCCCC2)NC(=O)[C@H](C)NC1=O,0.025 µM
17,"CC(=O)N[C@@H](Cc1ccccc1)C(=O)N[C@H]1CCCNC(=O)[C@H](CC2CCCCC2)NC(=O)[C@H](Cc2c[nH]c3ccccc23)NC(=O)[C@@H](CC2CCCCC2)NC(=O)[C@@H]2CCCN2C1=O (HELM PEPTIDE1{[ac].F.[Orn].P.[O=C([C@@H](CC1CCCCC1)N[*:1])[*:2]].W.[Cha]}$PEPTIDE1,PEPTIDE1,3:R3-7:R2$$$V2.0)",0.045 µM
18,"CC(=O)N[C@@H](Cc1ccccc1)C(=O)N[C@H]1CCCNC(=O)[C@H](CCCN=C(N)N)NC(=O)[C@H](C)NC(=O)[C@@H](CC2CCCCC2)NC(=O)[C@@H]2CCCN2C1=O (HELM PEPTIDE1{[ac].F.[Orn].P.[O=C([C@@H](CC1CCCCC1)N[*:1])[*:2]].A.R}$PEPTIDE1,PEPTIDE1,3:R3-7:R2$$$V2.0)",100 µM
19,"CC(=O)N[C@@H](Cc1ccccc1)C(=O)N[C@H]1CCCNC(=O)[C@H](C2CCCCC2)NC(=O)[C@H](Cc2c[nH]c3ccccc23)NC(=O)[C@@H](CC2CCCCC2)NC(=O)[C@@H]2CCCN2C1=O (HELM PEPTIDE1{[ac].F.[Orn].P.[O=C([C@@H](CC1CCCCC1)N[*:1])[*:2]].W.[O=C([C@@H](N[*:1])C1CCCCC1)[*:2]]}$PEPTIDE1,PEPTIDE1,3:R3-7:R2$$$V2.0)",0.038 µM
20,"CC(=O)N[C@@H](Cc1ccccc1)C(=O)N[C@H]1CCCNC(=O)[C@H](C)NC(=O)[C@H](Cc2c[nH]c3ccccc23)NC(=O)[C@@H](CC2CCCCC2)NC(=O)[C@@H]2CCCN2C1=O (HELM PEPTIDE1{[ac].F.[Orn].P.[O=C([C@@H](CC1CCCCC1)N[*:1])[*:2]].W.A}$PEPTIDE1,PEPTIDE1,3:R3-7:R2$$$V2.0)",6.9 µM
21,"CC(=O)N[C@@H](Cc1ccccc1)C(=O)N[C@H]1CCCNC(=O)[C@H](Cc2cccc3ccccc23)NC(=O)[C@H](Cc2c[nH]c3ccccc23)NC(=O)[C@@H](CC2CCCCC2)NC(=O)[C@@H]2CCCN2C1=O (HELM PEPTIDE1{[ac].F.[Orn].P.[O=C([C@@H](CC1CCCCC1)N[*:1])[*:2]].W.[O=C([C@H](Cc1cccc2ccccc12)N[*:1])[*:2]]}$PEPTIDE1,PEPTIDE1,3:R3-7:R2$$$V2.0)",0.051 µM
